For data set [1], the system named is MV4-11. Briefly: Antitumor activity against human MV4-11 cells xenografted in Balb/c nude mouse assessed as tumor growth inhibition at 40 mg/kg, po administered daily for 21 days relative to control. The conditions noted are these: MV4-11, po, 504 h, time 21 day, read-out: TGI. The data set is classed as functional. In short, it runs like this:
(§1)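 Female BALB/c nude mice (6–8 weeks) given ~5 × 10^6 MV4-11 cells in 0.2 mL PBS into the flank; at 100–150 mm3 randomized (6/group) to vehicle (0.9% saline) or 40, 80, 120 mg/kg oral (hydrochloride salt) daily for 21 days. Volume = length × width²/2 every other day; GI% = [1 − (TVt − TV0)/(CVt − CV0)] × 100%.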

The nature of data set [2]: Apparent clearance in Sprague-Dawley rat at 10 mg/kg, po measured upto 24 hrs by LC-MS/MS analysis. It is filed as ADME, organism-based. The conditions noted are these: in vivo. In short, it runs like this: (§2)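 Male SD rats, 6–8 weeks, 220 ± 30 g; single oral dose 10 mg/kg (n = 3). Plasma sampled at 0, 0.25, 0.5, 1, 2, 4, 6, 8 and 24 h, stored at −80 °C, quantified by LC-MS/MS; parameters reported as mean ± SEM.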

The nature of data set [3]: Tmax in Sprague-Dawley rat at 10 mg/kg, po measured upto 24 hrs by LC-MS/MS analysis. The data set is classed as ADME, organism-based. To be noted: in vivo. In short, it runs like this:
as §2

The target in data set [4] is Histone-lysine N-methyltransferase, H3 lysine-79 specific (Homo sapiens, UniProt Q8TEK3). The data set can be described thus: Inhibition of DOT1L (unknown origin) assessed as effect on H3K79 methylation incubated for 30 mins by Alphascreen assay. A digest of the protocol:
(§3)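 AlphaScreen: enzyme, SAM and compound mixed in 10 mM PBS for 30 min at room temperature; acceptor beads and substrate antibody added, 30 min at room temperature, then streptavidin donor beads; read on AlphaScreen reader.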
In general terms: Alpha assays give light when donor and acceptor beads are brought close together.

Data set [5] concerns MV4-11. Briefly: Antitumor activity against human MV4-11 cells xenografted in Balb/c nude mouse assessed as tumor weight inhibition at 120 mg/kg, po administered daily for 21 days relative to control. The conditions noted are these: MV4-11, po, 504 h. It is filed as functional. A digest of the protocol:
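MV4-11 flank xenografts (~5 × 10^6 cells) in female BALB/c nude mice, 6 per group; daily oral dosing (40, 80, 120 mg/kg) or saline vehicle for 21 days, then tumors excised and weighed.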
Background: In xenograft studies the graft and the host belong to different species.

A short description of data set [6]: MRT in Sprague-Dawley rat at 10 mg/kg, po measured upto 24 hrs by LC-MS/MS analysis. The data set is classed as ADME, organism-based. To be noted: in vivo. In short, it runs like this:
as §2

Data set [7] in a line: AUC (0 to infinity) in Sprague-Dawley rat at 2 mg/kg, iv measured upto 24 hrs by LC-MS/MS analysis. The data set is classed as ADME, organism-based. Further details: route intravenous, dose 2 mg/kg, time <=24. To be noted: in vivo.
For data set [8], the target named is T1, Histone-lysine N-methyltransferase 2A (Homo sapiens, UniProt Q03164). The data set can be described thus: Inhibition of MLL1 (unknown origin) in human MV4-11 cells assessed as decrease in Meis1 mRNA level at 1 to 10 uM measured after 7 days by RT-PCR analysis. It is filed as cell-based. A digest of the protocol:
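MV4-11 cells treated 7 days at 0, 1, 2.5, 5, 10 μM; total RNA extracted with TRIzol and Hoxa9/Meis1 transcripts measured by quantitative RT-PCR, in triplicate (n = 3); Student's t-tests.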

For data set [9], the system named is MV4-11. The data set can be described thus: Antitumor activity against human MV4-11 cells xenografted in Balb/c nude mouse assessed as tumor growth inhibition at 80 mg/kg, po administered daily for 21 days relative to control. The data set is classed as functional. The conditions noted are these: MV4-11, po, 504 h, time 21 day, read-out: TGI. A digest of the protocol: as §1

A short description of data set [10]: Toxicity in Balb/c nude mouse xenografted with human MV4-11 cells assessed as tolerability at 40 to 120 mg/kg, po administered daily for 21 days relative to control. It is filed as organism-based. The conditions noted are these: in vivo, 504 h. A digest of the protocol:
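Nude BALB/c females bearing MV4-11 xenografts, dosed orally each day for 21 days at 40, 80 or 120 mg/kg, saline vehicle controls (6 mice/group); body weight recorded every other day.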

Data set [11] concerns MV4-11. Briefly: Antitumor activity against human MV4-11 cells xenografted in Balb/c nude mouse assessed as tumor growth inhibition at 120 mg/kg, po administered daily for 21 days relative to control. It is filed as functional. To be noted: MV4-11, po, 504 h, time 21 day, read-out: TGI. In short, it runs like this: as §1
Data set [12] concerns the target WD repeat-containing protein 5 (Homo sapiens) (UniProt P61964). The data set can be described thus: Binding affinity to WDR5 (unknown origin) assessed as change in entropy by isothermal titration calorimetry assay.
The target in data set [13] is Protein arginine N-methyltransferase 5 (Homo sapiens, UniProt O14744). The data set can be described thus: Inhibition of PRMT5 (unknown origin) assessed as effect on H3R8/H4R3 methylation incubated for 30 mins by Alphascreen assay. In short, it runs like this:
as §3

Data set [14] is described as follows: Metabolic stability in human liver microsomes assessed as clearance at 1 uM in presence of NADPH by LC-MS/MS analysis. It is filed as ADME, Microsome. A digest of the protocol: (§4)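 Compound at 1 μM preincubated 5 min at 37 °C with human or rat liver microsomes (0.7 mg/mL) in 100 mM PBS pH 7.4; reaction started with 1 mM NADPH.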
(In general: Microsomes from liver hold many membrane-bound enzymes, among them those of drug oxidation.)

For data set [15], the target named is T1, Histone-lysine N-methyltransferase 2A. The data set can be described thus: Inhibition of MLL1 (unknown origin) in human MV4-11 cells assessed as decrease in H3Kme3 level at 1 to 10 uM measured after 7 days by Western blot analysis. It is filed as cell-based. In short, it runs like this:
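MV4-11 cells exposed to 1, 2.5, 5 and 10 μM; H3K4me1/me2/me3 assessed by Western blot with histone H3 as loading control. Blots blocked in 1% BSA 1 h, primary antibody overnight at 4 °C, DyLight 800 secondary 1 h at 37 °C, infrared imaging.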

For data set [16], the target named is Histone-lysine N-methyltransferase 2A/WDR5 (Homo sapiens, UniProt P61964). Briefly: Inhibition of MLL1-WDR5 (unknown origin) protein-protein interaction using Thr-FAM as probe by fluorescence polarization competition assay. A digest of the protocol:
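Competitive FP with WDR5 and 10mer-Thr-FAM probe in 100 mM KH2PO4, 25 mM KCl, 0.01% Triton X-100, pH 6.5; read at λex 485 ± 25 nm, λem 535 ± 25 nm. IC50 from three independent replicates ± SD.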

Data set [17] is described as follows: Metabolic stability in rat liver microsomes assessed as half life at 1 uM in presence of NADPH by LC-MS/MS analysis. The data set is classed as ADME, Microsome. In short, it runs like this: as §4
Data set [18] relates to MV4-11. The data set can be described thus: Antiproliferative activity against human MV4-11 cells assessed as cell viability incubated for 72 hrs by CCK8 assay. The data set is classed as functional, cell-based. The conditions noted are these: MV4-11, 72 h. A digest of the protocol:
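Cells seeded at 3000–6000 per well, exposed to inhibitor at several concentrations for 72 h; viability read with CCK8 kit. MV4-11 and K562 grown in modified IMDM + 10% FBS, pen/strep; MOLM-13 in RPMI-1640 + 10% FBS; HUVEC in modified DMEM + 10% FBS; 37 °C, 5% CO2. IC50 as mean ± SD of three independent experiments.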

A short description of data set [19]: Half life in Sprague-Dawley rat at 10 mg/kg, po measured upto 24 hrs by LC-MS/MS analysis. It is filed as ADME, organism-based. To be noted: in vivo. A digest of the protocol:
as §2

Data set [20] concerns the target Histone-lysine N-methyltransferase EZH2 (Homo sapiens, UniProt Q15910). Briefly: Inhibition of EZH2 (unknown origin) assessed as effect on H3K27 methylation incubated for 30 mins by Alphascreen assay. In short, it runs like this:
as §3

The nature of data set [21]: Oral bioavailability in Sprague-Dawley rat at 10 mg/kg measured upto 24 hrs by LC-MS/MS analysis. The data set is classed as ADME, organism-based. To be noted: in vivo. In short, it runs like this: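 Bioavailability from paired rat groups (male SD, n = 3 each): 10 mg/kg oral vs 2 mg/kg i.v.; plasma sampled to 24 h and measured by LC-MS/MS.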
A short description of data set [22]: Apparent volume of distribution in Sprague-Dawley rat at 10 mg/kg, po measured upto 24 hrs by LC-MS/MS analysis. It is filed as ADME, organism-based. To be noted: in vivo, read-out: Vz/F. A digest of the protocol: as §2

Each structure is given as a SMILES string. Calls of active or inactive are those of the source. The rule behind the calls is not given here. Some results are limits rather than exact numbers.

T1 sequence (Q03164 1-2718 limits assumed): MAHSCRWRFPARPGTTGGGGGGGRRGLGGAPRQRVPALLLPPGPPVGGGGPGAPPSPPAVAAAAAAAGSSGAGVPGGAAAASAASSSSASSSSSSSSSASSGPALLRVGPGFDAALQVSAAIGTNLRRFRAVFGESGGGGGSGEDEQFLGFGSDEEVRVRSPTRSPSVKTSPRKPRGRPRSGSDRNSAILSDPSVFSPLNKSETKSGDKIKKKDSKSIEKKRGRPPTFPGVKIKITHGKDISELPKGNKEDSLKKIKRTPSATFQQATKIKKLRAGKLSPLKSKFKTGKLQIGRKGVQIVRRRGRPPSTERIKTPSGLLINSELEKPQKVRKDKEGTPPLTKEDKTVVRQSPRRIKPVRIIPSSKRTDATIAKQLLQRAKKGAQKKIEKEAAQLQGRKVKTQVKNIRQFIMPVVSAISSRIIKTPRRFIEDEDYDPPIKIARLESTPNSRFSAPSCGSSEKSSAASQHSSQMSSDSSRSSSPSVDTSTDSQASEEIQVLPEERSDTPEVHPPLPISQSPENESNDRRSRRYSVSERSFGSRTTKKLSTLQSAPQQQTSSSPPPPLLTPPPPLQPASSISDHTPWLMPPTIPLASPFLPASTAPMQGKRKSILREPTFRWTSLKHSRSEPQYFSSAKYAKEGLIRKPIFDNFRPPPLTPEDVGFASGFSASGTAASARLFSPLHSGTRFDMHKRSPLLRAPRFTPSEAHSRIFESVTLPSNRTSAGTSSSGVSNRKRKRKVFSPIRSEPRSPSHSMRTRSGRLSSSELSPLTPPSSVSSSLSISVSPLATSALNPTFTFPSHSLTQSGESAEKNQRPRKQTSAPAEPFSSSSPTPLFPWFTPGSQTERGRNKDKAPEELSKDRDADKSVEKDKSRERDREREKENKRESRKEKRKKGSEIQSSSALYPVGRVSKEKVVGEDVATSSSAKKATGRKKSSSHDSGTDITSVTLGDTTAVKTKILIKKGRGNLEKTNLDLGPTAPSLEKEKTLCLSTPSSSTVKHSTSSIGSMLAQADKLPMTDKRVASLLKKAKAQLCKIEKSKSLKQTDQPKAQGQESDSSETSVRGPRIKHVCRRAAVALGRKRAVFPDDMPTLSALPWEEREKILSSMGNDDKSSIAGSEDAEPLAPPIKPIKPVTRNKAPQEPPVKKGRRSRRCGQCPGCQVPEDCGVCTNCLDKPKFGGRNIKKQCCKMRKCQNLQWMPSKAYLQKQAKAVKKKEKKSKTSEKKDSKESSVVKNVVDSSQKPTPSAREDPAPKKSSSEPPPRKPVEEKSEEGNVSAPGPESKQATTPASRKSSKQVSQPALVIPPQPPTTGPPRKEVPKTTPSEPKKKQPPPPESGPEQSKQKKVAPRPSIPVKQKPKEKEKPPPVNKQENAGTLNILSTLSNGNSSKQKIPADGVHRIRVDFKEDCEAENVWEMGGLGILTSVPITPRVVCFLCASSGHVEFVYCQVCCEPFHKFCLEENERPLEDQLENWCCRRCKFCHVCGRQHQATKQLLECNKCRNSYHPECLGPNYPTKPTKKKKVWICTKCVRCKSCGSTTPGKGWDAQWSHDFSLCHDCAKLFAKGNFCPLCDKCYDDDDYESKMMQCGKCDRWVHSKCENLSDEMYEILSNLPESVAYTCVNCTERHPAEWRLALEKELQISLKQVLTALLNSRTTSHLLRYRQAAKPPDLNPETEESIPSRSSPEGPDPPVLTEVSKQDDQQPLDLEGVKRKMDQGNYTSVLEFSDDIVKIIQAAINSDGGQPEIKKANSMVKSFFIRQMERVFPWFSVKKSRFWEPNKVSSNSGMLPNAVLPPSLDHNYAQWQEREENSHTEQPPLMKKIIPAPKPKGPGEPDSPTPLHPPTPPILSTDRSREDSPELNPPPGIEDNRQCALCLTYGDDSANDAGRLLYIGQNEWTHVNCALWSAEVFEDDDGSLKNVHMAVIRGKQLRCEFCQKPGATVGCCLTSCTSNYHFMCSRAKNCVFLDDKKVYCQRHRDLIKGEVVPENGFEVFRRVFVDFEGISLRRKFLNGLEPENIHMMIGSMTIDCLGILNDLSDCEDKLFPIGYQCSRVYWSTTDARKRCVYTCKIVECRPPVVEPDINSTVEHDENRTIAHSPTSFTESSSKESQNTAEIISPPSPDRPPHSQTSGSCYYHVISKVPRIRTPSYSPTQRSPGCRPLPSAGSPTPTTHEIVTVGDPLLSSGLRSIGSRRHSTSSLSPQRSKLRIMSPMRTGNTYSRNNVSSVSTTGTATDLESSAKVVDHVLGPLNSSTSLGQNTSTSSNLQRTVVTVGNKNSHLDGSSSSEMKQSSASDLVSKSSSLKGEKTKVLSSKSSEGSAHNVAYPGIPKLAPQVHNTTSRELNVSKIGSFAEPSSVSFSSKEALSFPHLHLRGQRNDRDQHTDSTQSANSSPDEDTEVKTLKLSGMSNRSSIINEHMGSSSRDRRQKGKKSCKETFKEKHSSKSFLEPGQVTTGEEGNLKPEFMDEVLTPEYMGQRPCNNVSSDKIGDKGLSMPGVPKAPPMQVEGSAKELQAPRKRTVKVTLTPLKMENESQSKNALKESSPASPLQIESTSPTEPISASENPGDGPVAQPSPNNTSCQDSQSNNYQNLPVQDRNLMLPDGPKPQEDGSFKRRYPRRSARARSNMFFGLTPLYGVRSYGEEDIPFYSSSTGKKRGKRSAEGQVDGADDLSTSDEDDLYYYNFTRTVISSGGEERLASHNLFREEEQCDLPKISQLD
T1 sequence (Q03164 2719-3969 limits assumed): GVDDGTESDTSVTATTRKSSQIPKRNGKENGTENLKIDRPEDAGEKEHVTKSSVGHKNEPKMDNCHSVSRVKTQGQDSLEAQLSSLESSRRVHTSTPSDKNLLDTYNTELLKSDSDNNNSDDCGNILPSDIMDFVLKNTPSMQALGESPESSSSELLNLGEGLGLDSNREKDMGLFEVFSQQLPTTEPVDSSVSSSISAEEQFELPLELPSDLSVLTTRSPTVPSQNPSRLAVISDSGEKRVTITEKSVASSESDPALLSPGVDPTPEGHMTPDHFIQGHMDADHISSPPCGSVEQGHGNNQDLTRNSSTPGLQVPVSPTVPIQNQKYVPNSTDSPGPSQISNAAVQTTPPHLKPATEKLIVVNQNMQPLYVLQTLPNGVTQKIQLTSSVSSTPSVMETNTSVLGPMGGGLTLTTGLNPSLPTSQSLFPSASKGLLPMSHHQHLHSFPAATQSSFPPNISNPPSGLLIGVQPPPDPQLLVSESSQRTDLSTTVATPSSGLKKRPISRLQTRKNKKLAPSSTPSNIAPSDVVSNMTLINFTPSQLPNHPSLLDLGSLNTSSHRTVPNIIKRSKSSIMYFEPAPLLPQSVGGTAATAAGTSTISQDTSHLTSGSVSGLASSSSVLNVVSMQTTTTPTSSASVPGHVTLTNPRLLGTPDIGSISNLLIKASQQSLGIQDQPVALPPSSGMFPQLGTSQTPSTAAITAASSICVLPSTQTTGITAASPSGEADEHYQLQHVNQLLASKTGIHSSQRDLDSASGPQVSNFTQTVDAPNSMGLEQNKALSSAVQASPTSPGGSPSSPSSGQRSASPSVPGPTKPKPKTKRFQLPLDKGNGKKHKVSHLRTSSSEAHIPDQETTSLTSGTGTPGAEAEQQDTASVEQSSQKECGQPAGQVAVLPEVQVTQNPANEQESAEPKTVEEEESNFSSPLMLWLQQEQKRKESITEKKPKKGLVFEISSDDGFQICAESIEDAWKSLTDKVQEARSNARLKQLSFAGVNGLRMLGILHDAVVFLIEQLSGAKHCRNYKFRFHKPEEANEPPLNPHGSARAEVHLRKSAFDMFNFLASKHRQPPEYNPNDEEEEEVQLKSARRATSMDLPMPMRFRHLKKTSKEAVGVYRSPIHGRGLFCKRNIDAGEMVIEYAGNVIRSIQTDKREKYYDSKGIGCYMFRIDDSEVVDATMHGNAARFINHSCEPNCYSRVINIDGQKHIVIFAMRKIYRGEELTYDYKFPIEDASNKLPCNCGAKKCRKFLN
Histone-lysine N-methyltransferase EZH2, sequence (Q15910 whole entry): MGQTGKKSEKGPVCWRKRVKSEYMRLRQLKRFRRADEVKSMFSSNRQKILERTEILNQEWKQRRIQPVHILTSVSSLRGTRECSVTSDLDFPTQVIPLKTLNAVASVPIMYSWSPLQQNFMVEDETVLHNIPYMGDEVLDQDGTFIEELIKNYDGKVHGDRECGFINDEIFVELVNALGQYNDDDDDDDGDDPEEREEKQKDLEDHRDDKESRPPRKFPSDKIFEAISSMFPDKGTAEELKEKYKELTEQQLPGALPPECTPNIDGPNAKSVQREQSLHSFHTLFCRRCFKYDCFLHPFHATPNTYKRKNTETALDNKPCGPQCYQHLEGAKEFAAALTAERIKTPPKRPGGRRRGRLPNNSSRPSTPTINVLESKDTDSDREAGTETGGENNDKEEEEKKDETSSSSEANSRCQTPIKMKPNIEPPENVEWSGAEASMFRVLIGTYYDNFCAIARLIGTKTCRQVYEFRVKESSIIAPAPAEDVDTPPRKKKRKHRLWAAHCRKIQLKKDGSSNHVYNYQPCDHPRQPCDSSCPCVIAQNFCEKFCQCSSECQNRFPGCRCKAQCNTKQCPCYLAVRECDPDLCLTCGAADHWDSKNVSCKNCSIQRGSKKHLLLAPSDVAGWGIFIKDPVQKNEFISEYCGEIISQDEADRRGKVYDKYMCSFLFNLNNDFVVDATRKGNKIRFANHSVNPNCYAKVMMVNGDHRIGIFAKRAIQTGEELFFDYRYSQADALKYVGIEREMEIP

Broadly, the CL/F is the apparent clearance, not corrected for the fraction that reaches the circulation. As a reminder, the Tmax is the time from dosing to the highest level. By IC50 is commonly meant the point on the concentration scale where inhibition reaches its midpoint. Broadly, the MRT is a mean duration of stay, worked out from the concentration-time curve. The term AUC(0-inf) denotes the area under the concentration-time curve extrapolated to infinity. Broadly, the half-life is how long it takes for the measured level to halve. As usually defined, the bioavailability is dose-corrected exposure relative to a reference, in per cent. High values mean good availability, low ones poor availability. As for `CN1CCN(c2cc(F)c(-c3ccc(C(=O)N(C)C)cc3)cc2Nc2ncnc(Cl)c2N)CC1`, the inhibition in vivo at 40 mg/kg in [1] was 39.4%. In data set [2], the CL/F is 97.2 mL/min/kg. In addition, the Tmax in data set [3] was 2 h. For the same compound, the IC50 in data set [4] is above 100 µM; in data set [13] it was above 100 µM; in data set [16] it was 0.029 µM; in data set [18], 12.6 µM; in data set [20], above 100 µM. The inhibition in vivo at 120 mg/kg in data set [5] was 56.8%; in data set [11] it was 54.5%. Besides, the MRT in data set [6] is 5.42 h. The compound also yielded an AUC(0-inf) in data set [7] of 424 ng·h/mL. Further, the inhibition entry in data set [8] and in data set [15] was “Active” throughout. Further, the inhibition in vivo at 80 mg/kg in data set [9] was found to be 53.6%. Moreover, the Activity result in [10] is recorded as “Non-Toxic”. Moreover, in data set [12], the -TdeltaS came to 2.51 kcal/mol. For the same compound, the CLH in [14] stood at 14.1 µL/min/mg. Further, in data set [17], the half-life at 1 µM turned out to be 1.1 h. The same compound had a half-life in data set [19] of 4.94 h. The same compound registered a bioavailability in data set [21] of 82.1%. In [22], the Vd/F came to 37.1 L/kg.

The values are drawn from ChEMBL document CHEMBL5033998, “Discovery of DDO-2213 as a Potent and Orally Bioavailable Inhibitor of the WDR5-Mixed Lineage Leukemia 1 Protein-Protein Interaction for the Treatment of MLL Fusion Leukemia” (J Med Chem, 2021).
